Screening results from PubChem BioAssay.
Lmaj promast – Leishmania major promastigote growth inhibition, primary screen. 200,000 tested, 9% active. inhibition, % at 10 µM. Leishmania major promastigotes, resazurin fluorescence viability;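 further: promastigotes grown with compound for 44 hours at 28 °C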
Diaph act CS – compounds boosting diaphorase resazurin reduction – biochemical, uHTS, resorufin fluorescence, counter-screen for diaphorase-coupled primary assays, primary screen; Diaphorase/resazurin coupled assay, 16 min; active compounds read high; 1 = vehicle wells, 0 = NADH-free wells; activation factor at 20 µM; 190,000 tested, 0.005% active; AID 1229, 2008;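 active means diaphorase activity raised at least twofold by the compound at 20 µM; inactive means activation factor below 2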
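Assay system: bacterial diaphorase enzyme (C. kluyveri) / Input: enzyme 0.07 U/mL final / Medium: 50 mM HEPES pH 7.4 with 4.542 mM MgCl2, 0.005% Tween 20 / Doses: single compound dose of 20 µM, 1% DMSO final / Incubation: 16 min enzyme reaction, ambient temperature / Signal: fluorescence, excitation 544 nm and emission 590 nm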
G6PDH counter – L. mesenteroides G6PDH inhibitors, counter-screen for G6PDH-coupled screening assays, biochemical, Leuconostoc mesenteroides enzyme. glucose-6-phosphate dehydrogenase [Leuconostoc mesenteroides]. AID 1020, 2008. 200,000 tested, 0.12% active. inhibition, % at 5 µM. Purified L. mesenteroides G6PDH, diaphorase/resazurin coupled fluorescence, 45 min
WT yeast gro inh – growth inhibition of WT strain, primary screen, mitochondrial fusion inhibitor project, WT and mutant strains, chemical genetic | 190,000 tested, 2.1% active | inhibition, % at 10 µM | mitochondrial fusion phenotypic screen | AID 1362, 2008; in the data active means inhibition above about 58%; tested in S. cerevisiae
Diaphorase inh – diaphorase inhibitors and chemical oxidizers, primary screen, counter-screen for diaphorase-coupled primary assays, biochemical, uHTS, resorufin fluorescence; inhibition, % at 20 µM; diaphorase resazurin-to-resorufin fluorescence, NADH, 16 min; bacterial (C. kluyveri) enzyme, not human; 190,000 tested, 0.69% active; AID 1217, 2008;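 active means primary screen inhibition at 20 µM above a set limit, cut at about 50% in these data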;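 further: plate controls were DMSO with full reaction for no effect and wells lacking NADH for full effect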
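Assay system: diaphorase enzyme from Clostridium kluyveri; Input: enzyme working solution with 0.14 U/mL diaphorase; Timing: 16 min at room temperature; Technique: resorufin fluorescence, excitation 544 nm, emission 590 nm; Benchmarks: positive control minus NADH, DMSO neutral control.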
* marks the source's active call; other numbers are inactive results; . = no result shown. Only some compounds are listed: those with a hit (about 11% of all), similar ones and a draw of the others. Unless noted, no stated cut-off is given here; in the data, active means inhibition above about 50%; inactive means the rest.

SMILES	Lmaj promast	Diaph act CS	G6PDH counter	WT yeast gro inh	Diaphorase inh
COc1ccc(-c2cn3c(C)c(C(=O)Nc4ccncc4)sc3n2)cc1	100*	1.2	0	16	-17
O=C(CCn1nnc2ccccc21)Nc1nnc(Cc2ccccc2)s1	18	0.9	-9	67*	8
Cn1nnnc1SCC(=O)Nc1cc(S(=O)(=O)N2CCCC2)ccc1Cl	-3	1	9	-7	3
CN1CCc2c(sc(NC(=O)c3cc4cc([N+](=O)[O-])ccc4s3)c2C(N)=O)C1	100*	0.9	-2	25	12
COc1ccc(NC(=S)N(CCCN2CCCC2)Cc2cccs2)cc1	80*	1	10	-12	4
COc1ccc(C(=O)c2ccc(Cl)c([N+](=O)[O-])c2)cc1	80*	0.8	6	24	16
COc1cccc(NC2=C(Cl)C(=O)OC2OC(=O)c2ccco2)c1 (centres undefined)	7	0.9	6	-10	6
c1ccc(Nc2ccc(-n3ccnc3)nn2)cc1	-4	1.1	15	-28	-7
CCSc1nnc(NC(=O)C2Cc3ccccc3CN2S(=O)(=O)CC)s1 (centres undefined)	3	0.9	6	12	8
Cc1ccc(NC2SC(=O)N(CC(=O)O)C2=O)cc1 (centres undefined)	3	0.9	2	21	9
S=C(NCc1ccc2[nH]c3c(c2c1)CCCC3)Nc1ccccc1	30	0.9	3	76*	14
CNC(=O)CNC(=O)Nc1ccc(Cl)c(Cl)c1	-3	0.3	7	-1	67*
O=C(C1CCN(c2ccc(N3CCOCC3)nn2)CC1)N1CCc2ccccc2C1	95*	0.9	2	16	9
CCc1cccc(NC(=O)Cn2c(=O)oc3cc(S(=O)(=O)N4CCOCC4)ccc32)c1	-6	1	8	6	2
CCCn1c(/N=C/c2ccc3c(c2)OCO3)nc2ccccc21	39	1	17	3	-1
N/C(Cc1ccc(Cl)c(Cl)c1)=N\OC(=O)c1cccs1	-6	0.8	-1	-13	23
O=C(NCCCN1CCOCC1)c1ccc(Br)cc1Br	81*	1.1	1	1	-15
Cc1[nH]c2ccccc2c1C(=O)C(=O)N1CCCc2ccccc21	6	0.9	15	21	13
CCCc1cc(C(=O)OC)c(NC(=O)c2cc(C)on2)s1	-4	0.9	3	7	6
CC1CCN(S(=O)(=O)c2ccc(N/N=C(/C#N)C(N)=O)cc2)CC1	0	0.9	1	78*	6
Cc1cc(OCCn2ccnc2)ccc1C(C)C	97*	1	17	25	-2
Cc1cc(C)nc(NC(=O)/C=C/c2ccc(Cl)cc2Cl)c1	30	0.9	-1	74*	7
Cc1ccc(CNC(=O)CSc2nc3ccccc3c(=O)n2CCCO)cc1	5	0.8	-22	0	16
CCOc1cc([N+](=O)[O-])cc(/C=C2/NC(=O)N(Cc3ccccc3F)C2=O)c1O	-2	0.4	7	-1	56*
C/C(=N\NC(=O)CCC(=O)Nc1ccccc1)c1cccs1	-1	1	3	-17	4
SMILES	Lmaj promast	Diaph act CS	G6PDH counter	WT yeast gro inh	Diaphorase inh
Cc1cccc(CN2CCCC(C(=O)N3CCc4ccccc4C3)C2)c1 (centres undefined)	95*	1	14	8	4
Cc1ccc2nc(-c3ccccn3)c(Nc3ccccc3C)n2c1	100*	0.9	14	76*	7
CSc1ccc(CNc2ccc(C)cc2)cc1	100*	0.9	1	-26	10
Cc1ccc(OCCCCN2CCC(C)CC2)c(Br)c1	100*	1	8	37	-2
CCN1C=C(Cc2cccs2)C2=C(C1)C(c1cccs1)C(C#N)=C(N)O2 (centres undefined)	55*	0.7	3	4	29
CCOc1cc(/C=N/NC(=O)c2ccncc2)cc(Cl)c1OS(C)(=O)=O	1	1.1	12	-2	-8
Cc1ccc(CNc2ccc3c(c2)ncn3C(C)(C)C)cc1	22	0.7	3	36	32
S=c1[nH]ncn1/N=C/c1ccccn1	-7	0.7	12	-1	26
Clc1ccc(OCCOCCOc2cccc3cccnc23)c(Br)c1	-5	0.8	8	24	19
CCC1(CC)NC(=O)N(CC(=O)OCC(=O)Nc2ccc(F)c(F)c2F)C1=O	-5	0.9	0	9	9
CCOC(=S)NC(=O)c1sc2ccccc2c1Cl	16	1	10	-14	4
COc1cc2c(cc1NC(=O)C(c1ccccc1)c1ccccc1)CCCC2	37	0.9	7	30	8
Cc1ccc(C2(c3noc(CN(C)CC4CCCCO4)n3)CCCC2)cc1 (centres undefined)	-7	0.8	7	2	19
CCOC(=O)c1sc(NC(=O)CSc2nc(C)cc(C)n2)c(C#N)c1C	15	0.8	-4	5	17
O=C(O)c1cc(NS(=O)(=O)c2ccc(N3CCCCC3)c([N+](=O)[O-])c2)cc(C(=O)O)c1	77*	0.8	2	-6	16
O=C(Nc1ccc2c(c1)OCO2)NC1CCN(Cc2ccccc2)CC1	78*	1	-12	-6	4
C=CCC(CC=C)(NC(=O)c1ccccc1C)c1ccccc1	-2	1	3	-5	4
N#Cc1ccc(OCc2nnc(SCC(=O)c3ccccc3)n2-c2ccccc2)cc1	0	0.7	1	13	28
CC1=C(C(=O)OCC2CCCO2)C(c2ccc(Cl)c(Cl)c2)NC(=O)N1 (centres undefined)	-5	1.1	1	-19	-10
C=CCn1c(NC(C)c2cc(Cl)ccc2O)nc2ccccc21 (centres undefined)	96*	1	6	25	2
OCC1(CCOc2ccccc2)CCN(CC2=Cc3cc(Cl)ccc3OC2)CC1	94*	0.9	0	90*	8
CCCCOC(=O)Sc1nc2ccccc2o1	-1	0.8	0	2	22
COCCNC(=S)NC(=O)CC12CC3CC(CC(C3)C1)C2	88*	0.8	15	1	22
